ChEMBL document CHEMBL5512642, “Novel triterpenoid pyrones, phthalimides and phthalates are selectively cytotoxic in CCRF-CEM cancer cells - Synthesis, potency, and mitochondrial mechanism of action” (Eur J Med Chem, 2024)
Calls of active or inactive are those of the source. No cut-off for these calls is given here.

Legend:
CCRF-CEM [1] = experiment: Cytotoxicity against human CCRF-CEM cells assessed as reduction in cell viability incubated for 72 hrs by MTS assay; format: functional, cell-based
CEM-DNR = experiment: Cytotoxicity against human CEM-DNR cells assessed as reduction in cell viability incubated for 72 hrs by MTS assay; format: functional, cell-based
K562 = experiment: Cytotoxicity against human K562 cells assessed as reduction in cell viability incubated for 72 hrs by MTS assay; format: functional, cell-based; conditions: K562, 72 h
[2] = Cytotoxicity against human K562-Tax cells assessed as reduction in cell viability incubated for 72 hrs by MTS assay; format: functional, cell-based
A549 = experiment: Cytotoxicity against human A549 cells assessed as reduction in cell viability incubated for 72 hrs by MTS assay; format: functional, cell-based; conditions: A549, 72 h
HCT-116 = experiment: Cytotoxicity against human HCT-116 cells assessed as reduction in cell viability incubated for 72 hrs by MTS assay; format: functional, cell-based; conditions: HCT-116, 72 h
HCT 116 TP53(-/-) = experiment: Cytotoxicity against human HCT116-p53-null cells assessed as reduction in cell viability incubated for 72 hrs by MTS assay; format: functional, cell-based
U2OS = experiment: Cytotoxicity against human U2OS cells assessed as reduction in cell viability incubated for 72 hrs by MTS assay; format: functional, cell-based
[3] = Cytotoxicity against human BJ cells assessed as reduction in cell viability incubated for 72 hrs by MTS assay; format: toxicity, cell-based
[4] = Cytotoxicity against human MRC5 cells assessed as reduction in cell viability incubated for 72 hrs by MTS assay; format: toxicity, cell-based
[5] = Stability in human plasma assessed as compound remaining measured 15 mins by RF-MS analysis; format: ADME, cell-free; conditions: read-out: Stability
Outline: (§1)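 Compounds incubated in human plasma in vitro for up to 2 h. Percent remaining sampled at 15, 30, 60 and 120 min. Run in triplicate.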

[6] = Stability in human plasma assessed as compound remaining measured 30 mins by RF-MS analysis; format: ADME, cell-free; conditions: read-out: Stability; outline: as §1
[7] = Stability in human plasma assessed as compound remaining measured 60 mins by RF-MS analysis; format: ADME, cell-free; conditions: read-out: Stability; outline: as §1
[8] = Stability in human plasma assessed as compound remaining measured 120 mins by RF-MS analysis; format: ADME, cell-free; conditions: read-out: Stability; outline: as §1
[9] = Plasma protein binding in human assessed as fraction bound at 10 uM by rapid equilibrium dialysis based RF-MS analysis; format: ADME, cell-free; conditions: read-out: PPB (converted)
Outline: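 Human plasma protein binding measured by equilibrium dialysis and reported as percent fraction bound. Run in triplicate.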

[10] = Apparent permeability of the compound in MDCK-MDR1 cells at 10 uM incubated for 1 hr by RF-MS analysis; format: ADME, cell-based, Canis lupus familiaris; conditions: dog
Outline: (§2)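 Caco-2 and MDCK-MDR1 monolayers; transport measured in both directions, apical→basolateral and basolateral→apical. Efflux ratio taken from the two directions; ER > 2 counted as active efflux. Compound recovery reported. Cell-based permeability runs done in duplicate.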

[11] = Apparent permeability of the compound across apical to basolateral side in MDCK-MDR1 cells assessed as compound recovery at 10 uM incubated for 1 hr by RF-MS analysis; format: ADME, cell-based, Canis lupus familiaris; conditions: dog, read-out: Activity; outline: as §2
[12] = Metabolic stability in human liver microsomes assessed as compound remaining at measured at 15 mins in presence of NADPH by RF-MS analysis; format: ADME, Microsome; conditions: read-out: Stability
Outline: (§3)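 Human liver microsomes with NADPH cofactor to assess phase I oxidation. Compound remaining sampled at 15, 30 and 60 min; intrinsic clearance derived and categorized. Run in triplicate.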

[13] = Metabolic stability in human liver microsomes assessed as compound remaining at measured at 60 mins in presence of NADPH by RF-MS analysis; format: ADME, Microsome; conditions: read-out: Stability; outline: as §3
[14] = Apparent permeability of the compound in human Caco-2 cells; format: ADME, cell-based; outline: as §2
[15] = Apparent permeability of the compound across apical to basolateral side in human Caco-2 cells assessed as compound recovery; format: ADME, cell-based; conditions: read-out: Activity; outline: as §2
CCRF-CEM [16] = experiment: Induction of apoptosis in human CCRF-CEM cells assessed as viable cells at 1 time IC50 incubated for 24 hrs by Annexin V and propidium iodide staining based flow cytometry analysis (reference value: 98%); format: functional
CCRF-CEM [17] = experiment: Induction of apoptosis in human CCRF-CEM cells assessed as early apoptotic cells at 1 time IC50 incubated for 24 hrs by Annexin V and propidium iodide staining based flow cytometry analysis (reference value: 1.4%); format: functional
CCRF-CEM [18] = experiment: Induction of apoptosis in human CCRF-CEM cells assessed as late apoptotic cells at 1 time IC50 incubated for 24 hrs by Annexin V and propidium iodide staining based flow cytometry analysis (reference value: 0.5%); format: functional
CCRF-CEM [19] = experiment: Induction of apoptosis in human CCRF-CEM cells assessed as necrotic cells at 1 time IC50 incubated for 24 hrs by Annexin V and propidium iodide staining based flow cytometry analysis (reference value: 0.1%); format: functional
CCRF-CEM [20] = experiment: Induction of apoptosis in human CCRF-CEM cells assessed as viable cells at 5 time IC50 incubated for 24 hrs by Annexin V and propidium iodide staining based flow cytometry analysis (reference value: 98%); format: functional
CCRF-CEM [21] = experiment: Induction of apoptosis in human CCRF-CEM cells assessed as early apoptotic cells at 5 time IC50 incubated for 24 hrs by Annexin V and propidium iodide staining based flow cytometry analysis (reference value: 1.4%); format: functional
CCRF-CEM [22] = experiment: Induction of apoptosis in human CCRF-CEM cells assessed as late apoptotic cells at 5 time IC50 incubated for 24 hrs by Annexin V and propidium iodide staining based flow cytometry analysis (reference value: 0.5%); format: functional
CCRF-CEM [23] = experiment: Induction of apoptosis in human CCRF-CEM cells assessed as necrotic cells at 5 time IC50 incubated for 24 hrs by Annexin V and propidium iodide staining based flow cytometry analysis (reference value: 0.; format: functional
CCRF-CEM [24] = experiment: Antimitotic activity against human CCRF-CEM cells assessed as decrease in cell division at 5 times of IC50; format: functional, cell-based
Outline: (§4)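 Mitotic fraction scored with the pH3 Ser10 marker and DNA synthesis with BrdU incorporation. For transcription, cells received a short BrU pulse after the 24 h pre-incubation. Read by flow cytometry against untreated cells.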

CCRF-CEM [25] = experiment: Antiproliferative activity against human CCRF-CEM cells assessed as reduction cell population at 1 time of IC50 by BrdU incorporation assay; format: functional, cell-based; outline: as §4
CCRF-CEM [26] = experiment: Induction of apoptosis in human CCRF-CEM cells assessed as reduction in caspase-3 expression at 5 time of IC50 incubated for 24 hrs by Western blot analysis; format: functional, cell-based
Outline: (§5)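 Lysate 20 µg protein per lane on SDS-PAGE, transferred to nitrocellulose, blocked in 5% BSA/TBS-Tween. Probed overnight at 4 °C with anti-caspase-3, Bcl-2, Bcl-XL, β-actin, then HRP secondary 1 h. ECL chemiluminescence detection.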

CCRF-CEM [27] = experiment: Induction of apoptosis in human CCRF-CEM cells assessed as reduction in Bcl-2 expression at 5 time of IC50 incubated for 24 hrs by Western blot analysis; format: functional, cell-based; outline: as §5
CCRF-CEM [28] = experiment: Induction of apoptosis in human CCRF-CEM cells assessed as reduction in Bcl-XL expression at 5 time of IC50 incubated for 24 hrs by Western blot analysis; format: functional, cell-based; outline: as §5
CCRF-CEM [29] = experiment: Antiproliferative activity against human CCRF-CEM cells assessed as inhibition of RNA synthesis at 5 time of IC50 by BrdU incorporation assay; format: functional, cell-based; conditions: in the assay text read “BrU incorporation assay” for “BrdU incorporation assay”; outline: as §4
CCRF-CEM [30] = experiment: Antiproliferative activity against human CCRF-CEM cells assessed as reduction BruD positive cell at 1 time of IC50 by BrdU incorporation assay; format: functional, cell-based; outline: as §4
CCRF-CEM [31] = experiment: Antiproliferative activity against human CCRF-CEM cells assessed as reduction BruD positive cell at 5 time of IC50 by BrdU incorporation assay; format: functional, cell-based; outline: as §4
CCRF-CEM [32] = experiment: Induction of mitochondrial membrane potential loss in human CCRF-CEM cells assessed as cells with depolarized mitochondria (P2 gate) by measuring green fluorescence intensity at 1 time IC50 incubated for 24 hrs by JC-1 staining based flow cytometry (reference value: 2.1%)
CCRF-CEM [33] = experiment: Induction of mitochondrial membrane potential loss in human CCRF-CEM cells assessed as cells with depolarized mitochondria (P2 gate) by measuring green fluorescence intensity at 5 time IC50 incubated for 24 hrs by JC-1 staining based flow cytometry (reference value: 2.1%)
[34] = Efflux ratio of apparent permeability across basolateral to apical side over apical to basolateral side in MDCK-MDR1 cells; format: ADME, cell-based, Canis lupus familiaris; conditions: dog; outline: as §2
[35] = Metabolic stability in human liver microsomes assessed as compound remaining at measured at 30 mins in presence of NADPH by RF-MS analysis; format: ADME, Microsome; conditions: read-out: Stability; outline: as §3
[36] = Efflux ratio of apparent permeability across basolateral to apical side over apical to basolateral side in human Caco-2 cells; format: ADME, cell-based; outline: as §2

| Structure (SMILES) | IC50 (CCRF-CEM [1]) | IC50 (CEM-DNR) | IC50 (K562) | IC50 [2] | IC50 (A549) | IC50 (HCT-116) | IC50 (HCT 116 TP53(-/-)) | IC50 (U2OS) | IC50 at 72 h [3] | IC50 at 72 h [4] | remaining at 0.25 h [5] | remaining at 0.5 h [6] | remaining at 1 h [7] | remaining at 2 h [8] | fraction unbound at 10 µM [9] | Papp at 1 h, 10 µM [10] | recovery at 1 h, 10 µM [11] | remaining at 0.25 h [12] | remaining at 1 h [13] | Papp [14] | also measured |
| --- | --- | --- | --- | --- | --- | --- | --- | --- | --- | --- | --- | --- | --- | --- | --- | --- | --- | --- | --- | --- | --- |
| CC(C)[C@@H]1CC[C@]2(C(=O)O)CC[C@]3(C)[C@H](CC[C@@H]4[C@@]5(C)Cc6c(C(F)(F)F)cc(=O)oc6C(C)(C)[C@@H]5CC[C@]43C)[C@@H]12 | 3.5 µM | 4.9 µM | 23 µM | 17 µM | 11 µM | 10 µM | 18 µM | 19 µM | > 50 µM | 27 µM | 98.4% | 97.7% | 97.5% | 94.2% | 0.056 | 0.27 ×10⁻⁶ cm/s | 64.8% | 106% | 82% | 0.15 ×10⁻⁶ cm/s | recovery [15]: 105%; Activity (CCRF-CEM [16]): 92.4%; Activity (CCRF-CEM [17]): 4.8%; Activity (CCRF-CEM [18]): 2.8%; Activity (CCRF-CEM [19]): 0%; Activity (CCRF-CEM [20]): 69.9%; Activity (CCRF-CEM [21]): 14.3%; Activity (CCRF-CEM [22]): 15.8%; Activity (CCRF-CEM [23]): 0%; Activity (CCRF-CEM [24]): Active; Activity (CCRF-CEM [25]): inactive; Activity (CCRF-CEM [26]): Active; Activity (CCRF-CEM [27]): Active; Activity (CCRF-CEM [28]): Active; Activity (CCRF-CEM [29]): Active; Activity (CCRF-CEM [30]): inactive; Activity (CCRF-CEM [31]): Active; Activity (CCRF-CEM [32]): 4%; Activity (CCRF-CEM [33]): 28.6% |
| CC(C)[C@@H]1CC[C@]2(C(=O)O)CC[C@]3(C)[C@H](CC[C@@H]4[C@@]5(C)CC6=C(C7C(=O)N(c8ccccc8)C(=O)C7C=C6C(F)(F)F)C(C)(C)[C@@H]5CC[C@]43C)[C@@H]12 (stereo partly drawn) | 4.5 µM | > 50 µM | 30 µM | > 50 µM | 18 µM | 29 µM | 28 µM | 4.8 µM | 25 µM | 28 µM | 99.2% | 102% | 96.7% | 89% | 0.403 | 0.05 ×10⁻⁶ cm/s | 86% | 92% | 56% | 0.09 ×10⁻⁶ cm/s | efflux ratio [34]: 71.8; remaining at 0.5 h [35]: 92%; efflux ratio [36]: 63.5; recovery [15]: 84.2%; Activity (CCRF-CEM [16]): 92.4%; Activity (CCRF-CEM [17]): 4.7%; Activity (CCRF-CEM [18]): 2.9%; Activity (CCRF-CEM [19]): 0%; Activity (CCRF-CEM [20]): 90.3%; Activity (CCRF-CEM [21]): 5.2%; Activity (CCRF-CEM [22]): 4.5%; Activity (CCRF-CEM [23]): 0%; Activity (CCRF-CEM [24]): inactive; Activity (CCRF-CEM [25]): Active; Activity (CCRF-CEM [27]): Active; Activity (CCRF-CEM [28]): Active; Activity (CCRF-CEM [29]): Active; Activity (CCRF-CEM [32]): 2.2%; Activity (CCRF-CEM [33]): 6.7% |
